# Screening data (PubChem)
# This is a sample that favours compounds with a hit; in the whole collection about 4.1% have one here.
# FID counter = compounds displacing fluorescent DNA intercalator, primary screen, artefact control for HCV NS3 helicase inhibitor project, biochemical, FID fluorescence | DNA fluorescent intercalator displacement | inhibition, % at 7.9 µM | hit rate 0.17% among 290,000; in the data active means inhibition above about 37%;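 further: 0% = vehicle and 100% = reference compound; higher means more ethidium bromide displaced from hairpin DNA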
# MEKK3 PB1 HTS = modulators of MEKK3-MEK5 PB1 binding, primary screen, biochemical, wildtype MEKK3, multiplex bead flow cytometry, Alexa488-MEK5. bead-based flow cytometry, Alexa488-MEK5 binding to MEKK3; actives lie on both sides; 0 = blocked by unlabeled MEK5, 100 = vehicle. binding response (% of control), % at 10 µM. hit rate 1.4% among 290,000;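 active means binding response more than 3 SD above or below the average of its plate-row segment, actives on both sides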;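 further: Alexa488 bead fluorescence after subtracting the streptavidin-only scavenger bead signal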
# Target sequence (Q99759 whole entry, looked up): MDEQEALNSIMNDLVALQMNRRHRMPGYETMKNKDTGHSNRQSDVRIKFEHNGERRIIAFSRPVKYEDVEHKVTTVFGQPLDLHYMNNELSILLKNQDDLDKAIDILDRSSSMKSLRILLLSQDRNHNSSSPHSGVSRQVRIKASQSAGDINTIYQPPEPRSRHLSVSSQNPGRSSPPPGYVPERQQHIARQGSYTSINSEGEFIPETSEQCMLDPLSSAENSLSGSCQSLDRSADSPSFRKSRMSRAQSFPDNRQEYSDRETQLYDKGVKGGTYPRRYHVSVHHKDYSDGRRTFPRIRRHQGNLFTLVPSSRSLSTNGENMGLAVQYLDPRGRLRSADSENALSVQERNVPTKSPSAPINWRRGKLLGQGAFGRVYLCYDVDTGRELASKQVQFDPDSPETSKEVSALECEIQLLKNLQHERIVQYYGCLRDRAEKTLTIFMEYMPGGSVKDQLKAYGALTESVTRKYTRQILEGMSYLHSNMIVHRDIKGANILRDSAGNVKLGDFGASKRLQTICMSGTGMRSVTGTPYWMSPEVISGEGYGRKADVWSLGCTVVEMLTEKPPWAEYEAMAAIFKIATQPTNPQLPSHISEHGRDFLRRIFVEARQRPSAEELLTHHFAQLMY
# HCV NS3 hel inh = inhibitors of HCV NS3 helicase, primary screen, biochemical, Cy5 molecular beacon fluorescence; NS3 helicase DNA unwinding; inhibition, % at 10.9 µM; hit rate 0.56% among 290,000;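 active means inhibition above the mean of all tested compounds plus 3 SD, set per campaign, cut at about 35% in these data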;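 further: 0% = DMSO wells and 100% = thioflavine S control wells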
#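 test system = hepatitis C virus NS3 helicase domain fragment enzyme | reagent = annealed dual-labelled DNA beacon duplex, ATP-started | times = 1 h at 25 °C | detection = Cy5 fluorescence, 0 and 60 min reads | read-out basis = percent inhibition from t60/t0 fluorescence ratio | control set = DMSO and thioflavine S | replication = one well per compound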
# MEKK2 mut-MEK5 = MEK5 binding signal on mutant MEKK2 PB1, primary screen, biochemical, multiplex bead flow cytometry, Alexa488-MEK5. Alexa488-MEK5 binding to MEKK2 mutant. percent response, % at 10 µM. hit rate 0.35% among 290,000; in the data active means percent response above about 24%, passing the limit was not always enough
# T cruzi repl = inhibitors of intracellular T. cruzi growth, primary screen, luminescence, NIH3T3 host cells; T. cruzi beta-gal in NIH3T3, 90 h; inhibition, % (test concentration not listed); hit rate 1.4% among 300,000; AID 1885, 2009;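 active means mean inhibition across valid replicates above about 55%, limit read from the data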;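 further: signal also drops with host cell toxicity which is not excluded here; 0% = plate median of DMSO wells and 100% = zero luminescence signal; higher percent means less beta-gal luminescence so fewer parasites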
#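 System: mouse NIH/3T3 fibroblasts infected with β-gal-expressing T. cruzi Tulahuen C4 / Input: NIH/3T3 cells, 5,000 per well / Buffer or medium: Low-serum DMEM with 2% FBS / Probe or stimulus: 5000 reporter trypomastigotes per well / Schedule: ≥90 h infection period, 3 h prior cell attachment / Measured by: GalScreen luminescence, 60 min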
# MEKK2 WT-MEK5 = modulators of MEK5 binding to wildtype MEKK2, primary screen, biochemical, multiplex bead flow cytometry, Alexa488-MEK5; Alexa488-MEK5 binding to MEKK2 WT; actives lie on both sides; hit rate 1.1% among 290,000; binding response (% of control), % at 10 µM; Mitogen-activated protein kinase kinase kinase 2 (Homo sapiens), Q9Y2U5; AID 1531, 2009; in the data active means binding response below about 67% or above about 130%
# An asterisk follows results filed as active; . = no result shown.
SMILES,FID counter,MEKK3 PB1 HTS,HCV NS3 hel inh,MEKK2 mut-MEK5,T cruzi repl,MEKK2 WT-MEK5
CN1CCC(OC(=O)c2cc3cc(Cl)cc(Cl)c3oc2=O)CC1,9.3,105.0,0.7,6.0,-6.5,114.0
O=C(c1cc([N+](=O)[O-])cc([N+](=O)[O-])c1)N(Cc1nnc(-c2ccccc2Cl)o1)C1CC1,-3.7,102.0,8.3,-2.0,75.3*,97.0
CCOC(=O)c1c(-c2ccc(C)o2)csc1NC(=O)CSc1nnnn1-c1ccccc1,-16.4,86.0,14.6,-13.0,60.3*,82.0
O=C(C[n+]1ccccc1)Nc1ccccc1C(=O)O,-6.2,71.0,0.3,-13.0,-10.7,66.0
Cc1cccc(NC2=NCC(=O)N2Cc2cccs2)c1,-1.3,91.0,-0.9,-7.0,-2.6,95.0
OC(COCC(F)(F)C(F)(F)C(F)(F)C(F)F)Cn1c2ccc(Cl)cc2c2cc(Cl)ccc21 (configuration not stated),11.7,100.0,9.8,53.0*,51.4,135.0
O=C(Nc1cccc(S(=O)(=O)c2cccc(NC(=O)c3ccco3)c2)c1)c1ccco1,-18.4,118.0,-14.0,18.0,55.0*,113.0
COc1ccc(CCNC(=O)CSc2nc3[nH]ncc3c(=O)n2-c2ccc(C)c(Cl)c2)cc1OC,-28.4,104.0,4.9,3.0,3.1,101.0
Cc1c(Br)c([N+](=O)[O-])nn1CC(=O)Nc1ccc2nc3n(c(=O)c2c1)CCCC3,64.4*,103.0,1.5,1.0,-5.8,105.0
CC(C)(C)OC(=O)N1CSC[C@H]1C(=O)NC[C@H](CC(=O)O)c1ccc(Cl)cc1,-22.8,99.0,21.4,-4.0,5.1,101.0
CC(C)Cc1ccc(CN2CCCC(NC(=O)CCn3cnnn3)C2)cc1 (configuration not stated),6.2,108.0,-12.2,7.0,56.0*,117.0
CCOC(=O)NC1Cc2ccccc2C1Sc1ccccn1 (configuration not stated),-28.8,104.0,12.4,2.0,-10.5,102.0
O=C(CCSc1ccccc1)N1CCN(c2ccccc2)CC1,-19.1,122.0,4.3,0.0,11.7,111.0
Cc1cc(OCC(O)CNC(C)c2ccccc2)ccc1C(C)C (configuration not stated),41.4*,91.0,-48.9,2.0,45.7,116.0
Cc1ccc(NC(=O)CSc2nc(C)c(Cc3ccccc3)c(=O)[nH]2)cc1C,-2.9,105.0,11.2,3.0,-9.5,26.0*
CC(C)(CO)C(O)C(=O)NCCCO (configuration not stated),.,.,.,.,-18.2,.
Cc1cc(N2CCOCC2)nc2ccc(NC(=S)NCCN(C)C)cc12,52.0*,100.0,10.9,-3.0,-4.9,105.0
C#CCOCCOCCOCCNc1nc(N2CCN(C(=O)C(Cc3cc4ccccc4[nH]3)n3cc(C(N)Cc4ccc(O)cc4)nn3)CC2)nc(N2CCN(C(=O)C(Cc3cc4ccccc4[nH]3)n3cc(C(N)Cc4ccc(O)cc4)nn3)CC2)n1 (configuration not stated),52.1*,98.0,-14.1,179.0*,-17.4,298.0*
CN(C)CCN(C(=O)c1ccc(S(=O)(=O)N(C)c2ccccc2)cc1)c1nc2ccc(Cl)cc2s1,13.6,106.0,1.1,12.0,62.7*,136.0
COc1ccc(-c2c[n+](CC(=O)N3c4ccccc4Sc4ccccc43)c3n2CCC3)cc1,17.4,101.0,-70.5,16.0,57.1*,123.0
CCOc1ccc(CCNC(=O)c2ccc(C)c(NC3=NC4CS(=O)(=O)CC4S3)c2)cc1 (configuration not stated),-27.6,101.0,7.8,-1.0,-2.4,98.0
Cc1cc(C)c2sc(N(CCCN(C)C)C(=O)c3ccc(S(=O)(=O)N4CCCc5ccccc54)cc3)nc2c1,.,.,.,.,60.0*,.
COc1ccc(CNC(=O)C2CCCN(Cc3nc(-c4cccc(C)c4)oc3C)C2)cc1 (configuration not stated),14.4,104.0,-48.0,5.0,56.1*,115.0
Nc1ccc(C(=O)N/N=C\c2cc(N=Nc3cccc4ccccc34)ccc2O)cc1,-5.4,91.0,9.2,-7.0,58.5*,83.0
CSc1ccc(CN2CCN(Cc3ccc([N+](=O)[O-])cc3)CC2)cc1,14.0,73.0,-11.7,-9.0,66.1*,84.0
O=C(Nc1ccc(Cl)cc1)NC1CCCC1Cc1ccco1 (configuration not stated),-6.3,109.0,18.6,5.0,25.9,116.0
